STAT3 activator – IL-6 driven STAT3 reporter potentiators, primary screen, U3A cells, luciferase, luminescence, MLSCN library. IL-6 STAT3-luciferase reporter; 100% = signal with IL-6 EC80 alone. activation (% of control), % at 5.6 µM. 190,000 tested, 0.91% active. AID 871, 2007;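 active = activation above the screen-wide mean of compound activation plus 3 SD, cut at about 130% in these data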
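Material: STAT1-lacking human U3A cells, STAT3 luciferase reporter | Benchmarks: IL-6-only wells as 100% reference | Probe or stimulus: IL-6 (33 ng/mL) | Timing: Compound 1 h, then IL-6 6 h at 37 °C | Detection: Luminescence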
Thrombin inh – human alpha-thrombin inhibitors, primary screen, counter-screen for coagulation protease inhibitor project, biochemical, 1536-well, fluorogenic AMC substrate; Prothrombin (Homo sapiens), P00734; Boc-VPR-AMC fluorogenic substrate cleavage; inhibition, % at 5 µM; 220,000 tested, 0.26% active; AID 1046, 2008;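 active = inhibition at or above 40%; inactive = inhibition below 40%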
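Material: human alpha-thrombin enzyme / Medium: pH 7.5 Tris (50 mM) with NaCl 150 mM, Tween 20 0.05% / Compound: single-point dosing at 5 µM, 0.2% DMSO / Incubation: enzyme reaction carried out at room temperature / Detection: AMC fluorescence, 355/460 nm / Read-out basis: percent inhibition scaled between no-compound controls and no-enzyme blanks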
KLK5 inh – human KLK5 protease inhibitors, primary screen, biochemical, 1536-well. Kallikrein-5 (Homo sapiens), Q9Y337. recombinant hK5, fluorogenic AMC substrate cleavage. inhibition, % at 5 µM. 210,000 tested, 0.59% active. AID 873, 2007;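 active = inhibition of 40% or more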
AHR activator – AHR activators, primary screen, cell-based, luminescence, luciferase reporter, human; Aryl hydrocarbon receptor (Homo sapiens), P35869; AHR-responsive luciferase reporter cells; activation, % at 5 µM; 320,000 tested, 2.5% active; in the data active = activation above about 47%
FXIIa inh 1536 – human FXIIa protease inhibitors, primary screen, biochemical, 1536-well. Coagulation factor XII (Homo sapiens), P00748. purified FXIIa, Boc-QGR-AMC fluorogenic substrate, 2 h. inhibition, % at 5 µM. 220,000 tested, 0.3% active. AID 800, 2007; in the data active = inhibition above about 40%
Target sequence (P00748 20-372 limits assumed): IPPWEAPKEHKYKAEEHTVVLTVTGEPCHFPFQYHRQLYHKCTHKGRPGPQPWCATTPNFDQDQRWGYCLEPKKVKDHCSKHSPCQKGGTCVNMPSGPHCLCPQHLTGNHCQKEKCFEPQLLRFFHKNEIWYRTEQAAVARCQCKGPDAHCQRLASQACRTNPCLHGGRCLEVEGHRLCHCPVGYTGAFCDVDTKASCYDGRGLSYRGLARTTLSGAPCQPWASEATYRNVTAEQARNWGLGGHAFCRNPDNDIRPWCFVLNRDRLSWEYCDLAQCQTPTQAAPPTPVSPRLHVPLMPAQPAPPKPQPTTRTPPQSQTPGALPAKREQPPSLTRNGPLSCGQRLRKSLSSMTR
Target sequence (P00748 373-615 limits assumed): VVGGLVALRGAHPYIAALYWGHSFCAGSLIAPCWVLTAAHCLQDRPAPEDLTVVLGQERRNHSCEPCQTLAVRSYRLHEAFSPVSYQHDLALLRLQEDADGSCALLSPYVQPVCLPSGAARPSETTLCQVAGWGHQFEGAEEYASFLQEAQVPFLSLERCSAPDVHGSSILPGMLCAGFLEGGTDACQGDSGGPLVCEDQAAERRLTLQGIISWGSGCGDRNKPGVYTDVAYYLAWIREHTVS
FXIa inh – human FXIa protease inhibitors, primary screen, biochemical, 1536-well. 220,000 tested, 0.14% active. Coagulation factor XI (Homo sapiens), P03951. inhibition, % at 5 µM. purified FXIa, Boc-Glu-Ala-Arg-AMC fluorogenic substrate;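 active = inhibition of at least 40%; inactive = inhibition below 40%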;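 note: fluorescence of freed AMC excited at 355 nm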
Hits are given with their value; 0 = inactive; - = no result shown. Compounds with a hit are over-represented: about 3.5% of the library has one in this group of screens.

SMILES	STAT3 activator	Thrombin inh	KLK5 inh	AHR activator	FXIIa inh 1536	FXIa inh
CCOc1ccc(-c2nc(CN(Cc3ccccc3)C[C@@H]3CCC(=O)N3)c(C)o2)cc1	0	0	0	0	0	0
C#CCn1cc(/C=C2\NC(=O)NC2=O)c2ccccc21	-	-	-	76.8	-	-
O=C(CNC(=O)c1ccco1)OCc1ccccc1F	-	-	-	0	-	-
CCCc1cc(=O)[nH]c(Nc2ccc3c(c2)OCCO3)n1	0	0	0	71	0	0
CSc1ncc(Cl)c(C(=O)Nc2cccc(C)c2)n1	0	0	0	62	0	0
CCOC(=O)c1c(C)[nH]c(C)c1C(=O)COC(=O)Cc1ccc(OC)c(OC)c1	-	-	-	0	-	-
CCN(CC)C(=O)CSc1nc2c(c(-c3cccnc3)c1C#N)CCCC2	0	0	0	67.2	0	0
COc1ccc(-c2cn(-c3ccc(C)cc3C)c(=O)[nH]2)cc1OC	0	0	49	0	0	0
CCCc1nc2cc3c(cc2[nH]1)n(C)c(=O)n3C	-	-	-	75	-	-
Nc1c(Cl)cnc(C(Cl)(Cl)Cl)c1Cl	0	0	0	66.8	0	0
CCOc1ccc(/C=N/NC(=O)Nc2ccccc2)cc1	0	0	0	60.8	0	0
CCOC(=O)c1cn2c3c(c(F)c(F)cc3c1=O)SC(N1CCOCC1)=N2	0	-	-	-	-	-
CN1CCC(N(C)C(=O)/C(C#N)=C/c2ccc(OC(F)F)cc2)CC1	-	0	0	-	0	0
CC(=O)c1c(C)n(C)c2ccc(OC(=O)c3ccc([N+](=O)[O-])cc3)cc12	0	0	0	0	0	0
Cc1ccc(NC(=O)N(Cc2cccs2)Cc2cc3cc4c(cc3[nH]c2=O)OCO4)cc1	0	0	0	0	0	0
CCN(Cc1ccccc1)C(=O)CC(=O)N(CC)Cc1ccccc1	-	-	-	0	-	-
O=C(N/N=C/c1cccc(O)c1)c1cc(-c2ccc3c(c2)OCO3)n[nH]1	0	0	0	117	0	0
COc1cccc(C(=O)NNC(=O)Cc2ccc([N+](=O)[O-])cc2)c1	0	44	0	0	0	0
Cc1cc(C)n(CCN(C)C(=O)C2CCC(=O)N(CCN3CCOCC3)C2)n1 (stereo unspecified)	-	-	-	0	-	-
Cc1ccc(CSc2ncnc3c2cnn3-c2ccccc2)cc1	0	0	0	0	0	0
CC(C)c1nnc(NC(=O)c2sc3ccccc3c2Cl)s1	0	0	0	71	0	0
CC(C)(C)NC(=O)CN(Cc1ccc2c(c1)OCO2)C(=O)CNS(=O)(=O)c1ccccc1	-	-	-	0	-	-
COc1ccccc1OCc1cc(C(=O)N(C)CCC2CCCCO2)no1 (stereo unspecified)	-	-	-	52.8	-	-
Cc1ccc(-c2[nH]nc3c2C(c2ccoc2)C(C#N)=C(N)O3)cc1C (stereo unspecified)	0	0	61.8	0	0	0
CC(=O)c1c(C)[nH]c(C(=O)COc2ccc3ccc(=O)oc3c2)c1C	-	-	-	56.4	-	-
SMILES	STAT3 activator	Thrombin inh	KLK5 inh	AHR activator	FXIIa inh 1536	FXIa inh
CCOc1cc2c(cc1OCC)CN(C(=O)c1cccc(S(=O)(=O)N3CCCC3)c1)CC2	-	-	-	0	-	-
CN(CC(=O)NC1(C)CCS(=O)(=O)C1)S(=O)(=O)c1ccc(Cl)cc1 (stereo unspecified)	-	-	-	0	-	-
N#CCC(=O)N/N=C/c1cc(-c2ccccc2)n(-c2ccc(Cl)cc2)c1-c1ccccc1	0	0	0	0	0	0
N#Cc1cc(-c2ccccc2)nn1-c1ccccc1	0	0	0	68.1	0	0
CCOC(=O)c1nnc(-c2ccc(C)cc2)nc1N1CCSCC1	0	0	0	57	0	0
COC(=O)c1c(NC(=O)c2c(-c3ccccc3Cl)noc2C)sc2c1CCC2	0	0	0	0	41	0
CCn1c(=S)[nH]c2nc3c(cc2c1=O)CCCC3	0	0	88	0	0	0
